Experimental data as given in ChEMBL document CHEMBL4052637, “Discovery and Characterization of R/S-N-3-Cyanophenyl-N'-(6-tert-butoxycarbonylamino-3,4-dihydro-2,2-dimethyl-2H-1-benzopyran-4-yl)urea, a New Histone Deacetylase Class III Inhibitor Exerting Antiproliferative Activity against Cancer Cell Lines” (J Med Chem, 2017).
The source made the active and inactive calls. The rule behind the calls is not given here.

Columns and labels:
[1] = target: T1, NAD-dependent protein deacetylase sirtuin-2 (Homo sapiens) (UniProt Q8IXJ6); assay: Inhibition of SIRT2 in human U373 cells assessed as increase of alpha-tubulin acetylation at 2.5 uM after 8 hrs by Western blotting method relative to control; assay type: cell-based
T1 sequence (whole entry): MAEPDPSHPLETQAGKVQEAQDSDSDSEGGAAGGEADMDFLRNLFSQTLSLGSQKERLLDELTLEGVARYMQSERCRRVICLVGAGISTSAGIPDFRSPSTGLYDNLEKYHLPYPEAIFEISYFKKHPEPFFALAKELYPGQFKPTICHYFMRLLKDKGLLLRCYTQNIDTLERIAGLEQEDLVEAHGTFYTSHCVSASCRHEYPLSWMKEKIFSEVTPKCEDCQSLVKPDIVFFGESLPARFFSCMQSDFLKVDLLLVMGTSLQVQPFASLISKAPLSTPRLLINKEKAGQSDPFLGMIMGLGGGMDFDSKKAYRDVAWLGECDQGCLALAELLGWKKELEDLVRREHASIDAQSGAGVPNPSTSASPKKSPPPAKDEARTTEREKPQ

[2] = test system: SF-295; assay: Growth inhibition of human SF295 cells after 48 hrs by SRB assay; assay type: functional; conditions: SF-295, 48 h
[3] = test system: SW1573; assay: Antiproliferative activity against human SW1573 cells after 72 hrs by MTT assay; assay type: functional, cell-based
How it was run: (§1)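 MTT assay: cells in RPMI 1640 with 10% heat-inactivated FCS at 37 °C and 5% CO2 were seeded 24 h before treatment. They were exposed 72 h to compound at 0.01–100 μM, with DMSO as solvent.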

[4] = test system: SW1573/2R160; assay: Antiproliferative activity against human SW1573/2R160 cells overexpressing ABCB1 after 72 hrs by MTT assay; assay type: functional, cell-based; how it was run: as §1

## CC(C)(C)OC(=O)Nc1ccc2c(c1)C(NC(=O)Nc1cccc(C#N)c1)CC(C)(C)O2 (centres undefined)
[1]
  fold change (FC): 1.4
[2]
  GI50: 2290 nM
[3]
  Activity: Active
[4]
  Activity: Active
